Measurements reported in article PMC9826235 (Chembiochem, 2022).

Test system: monoclonal anti-HpTGEKP antibody
Assay type: binding, mouse
Settings: gas phase complex dissociation; for TambΔSmg# / ΔGm0g# / ΔHm0g#: neutral and resting complex, Tamb 298 K, two measurement series except 02; for ΔHm0g# (approximate values in running text): text rounding of Table 3
Method in brief: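 Test phospho-hexapeptides and monoclonal antibody, each in 200 mM ammonium acetate, were mixed at a 3:1 peptide:antibody molar ratio. The mixtures were nano-electrosprayed, and multiply charged immune complex ions underwent gas phase dissociation; an unphosphorylated hexapeptide served as control. Data were duplicate series (mean, SD), fitted with a Boltzmann sigmoid. Enthalpies came from Arrhenius and Gibbs-Helmholtz plots taken at 1/Tamb.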

| Substance | TambΔSmg# | ΔGm0g# | ΔHm0g# | ΔHm0g# (approximate values in running text) |
| --- | --- | --- | --- | --- |
| HpSGERP [compound 06] | -15.87 kcal/mol | +64.65 kJ/mol | -0.418 kcal/mol |  |
| HpTEEKP [compound 09] | -15.93 kcal/mol | +64.64 kJ/mol | -0.485 kcal/mol | approx. −2.0 kJ/mol |
| HpTGEKL [compound 07] | -15.82 kcal/mol | +64.69 kJ/mol | -0.363 kcal/mol |  |
| HpTGEKP [compound 01] | -15.8 kcal/mol | +64.75 kJ/mol | -0.33 kcal/mol |  |
| HpTGERP [compound 02] | -15.74 kcal/mol | +64.79 kJ/mol | -0.261 kcal/mol |  |
| HpTGKKP [compound 05] | -15.06 kcal/mol | +64.84 kJ/mol | +1.81 kJ/mol | approx. +0.3 kJ/mol |
| HpTREKP [compound 10] | -15.43 kcal/mol | +64.83 kJ/mol | +0.28 kJ/mol | ~+1.8 kJ/mol |
